Test results reported in ChEMBL document CHEMBL1153905, “Functionalized 3-benzylidene-indolin-2-ones: inducers of NAD(P)H-quinone oxidoreductase 1 (NQO1) with antiproliferative activity” (Bioorg Med Chem, 2009).

What was measured:
HCT-116 [1] = experiment: Antiproliferative activity against human HCT116 cells after 72 hrs by MTT assay; assay type: functional, cell-based; conditions: HCT-116, 72 h
In short: (§1)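 Cells seeded at 10,000 (MCF7), 4000 (HCT116) or 5000 (CCL186) per well and grown 24 h; MCF7 and CCL186 in EMEM with pyruvate, glutamine, 10% FBS; HCT116 in McCoy's 5A with 10% FBS. Compounds from DMSO stocks (≤1% DMSO final), 72 h exposure; MTT 0.5 mg/ml for 3 h, formazan in DMSO read at 590 nm. IC50 from sigmoidal survival curve, three separate occasions.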

MCF7 [2] = experiment: Antiproliferative activity against human MCF7 cells after 72 hrs by MTT assay; assay type: functional, cell-based; conditions: MCF7, 72 h; in short: as §1
[3] = Antiproliferative activity against human CCL186 cells after 72 hrs by MTT assay; assay type: cell-based; conditions: CCL186, 72 h; in short: as §1
MCF7 [4] = experiment: Selectivity ratio of IC50 for human CCL186 cells to IC50 for human MCF7 cells
In short: (§2)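 MTT assay. MCF7 and CCL186 cells were grown in EMEM/10% FBS, HCT116 in McCoy's 5A/10% FBS. Seeding was 10,000 (MCF7), 4000 (HCT116) and 5000 (CCL186) cells per well, 24 h. Compound exposure was 72 h, DMSO ≤1% final. MTT 0.5 mg/ml for 3 h, formazan dissolved in DMSO, A590. IC50 came from sigmoidal survival curves, with 3 separate occasions per concentration. Ratio = IC50 CCL186 / IC50 of the cancer line.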

[5] = Selectivity ratio of IC50 for human CCL186 cells to IC50 for human HCT116 cells; assay type: ADME, cell-based, HCT-116; conditions: CCL186 cells and HCT116 cells, read-out: Ratio IC50; in short: as §2
HCT-116 [6] = experiment: Cell cycle arrest in human HCT116 cells released from G1 block assessed as accumulation at sub G1 phase at 10 uM after 24 hrs by flow cytometry; assay type: functional
HCT-116 [7] = experiment: Cell cycle arrest in human HCT116 cells released from G2 block assessed as accumulation at sub G1 phase at 10 uM after 24 hrs by flow cytometry; assay type: functional
HCT-116 [8] = experiment: Cell cycle arrest in human HCT116 cells released from G1 block assessed as accumulation at G1 phase at 10 uM after 24 hrs by flow cytometry; assay type: functional
HCT-116 [9] = experiment: Cell cycle arrest in human HCT116 cells released from G2 block assessed as accumulation at G1 phase at 10 uM after 24 hrs by flow cytometry; assay type: functional
HCT-116 [10] = experiment: Cell cycle arrest in human HCT116 cells released from G1 block assessed as accumulation at S phase at 10 uM after 24 hrs by flow cytometry; assay type: functional
HCT-116 [11] = experiment: Cell cycle arrest in human HCT116 cells released from G2 block assessed as accumulation at S phase at 10 uM after 24 hrs by flow cytometry; assay type: functional
HCT-116 [12] = experiment: Cell cycle arrest in human HCT116 cells released from G1 block assessed as accumulation at G2/M phase at 10 uM after 24 hrs by flow cytometry; assay type: functional
HCT-116 [13] = experiment: Cell cycle arrest in human HCT116 cells released from G2 block assessed as accumulation at G2/M phase at 10 uM after 24 hrs by flow cytometry; assay type: functional
[14] = Cytotoxicity against mouse Hepa-1c1c7 cells after 48 hrs by MTT assay; assay type: cell-based; conditions: hepa-1c1c7, 48 h
In short: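 Murine hepatoma cells in α-MEM with 10% heat- and charcoal-treated fetal calf serum, passages 6–17; MTT read-out as for the cancer lines but with 48 h compound exposure. Highest concentration tested 25 µM. IC50 from survival-versus-concentration curve; mean and SD, n = 3.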

[15] = molecular target: NAD(P)H dehydrogenase [quinone] 1 (Mus musculus) (UniProt Q64669); experiment: Induction of NQO1 activity in mouse Hepa-1c1c7 cells assessed as induction ratio at 0.05 uM after 48 hrs by MTT assay relative to control; assay type: cell-based
In short: (§3)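 Hepa1c1c7 cells, 10,000 per well, 24 h, were then treated 48 h (DMSO ≤0.5%). Digitonin/EDTA lysates were assayed for menadione-dependent MTT-formazan formation using a G6P/G6PDH NADPH-generating mix with FAD at pH 7.4. The reaction ran 5 min, was stopped with dicoumarol, and read at A590. Degree of induction = (A test − blank)/(A control − blank). Ratios were read off the induction–concentration plot at the EROD test concentration.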

CYP1A1 [16] = molecular target: T1, CYP1A1 (Mus musculus, UniProt P00184); experiment: Induction of CYP1A1 activity in mouse Hepa-1c1c7 cells assessed as induction ratio at 0.05 uM after 48 hrs by EROD assay relative to control; assay type: ADME, cell-based
T1 sequence (P00184 whole entry): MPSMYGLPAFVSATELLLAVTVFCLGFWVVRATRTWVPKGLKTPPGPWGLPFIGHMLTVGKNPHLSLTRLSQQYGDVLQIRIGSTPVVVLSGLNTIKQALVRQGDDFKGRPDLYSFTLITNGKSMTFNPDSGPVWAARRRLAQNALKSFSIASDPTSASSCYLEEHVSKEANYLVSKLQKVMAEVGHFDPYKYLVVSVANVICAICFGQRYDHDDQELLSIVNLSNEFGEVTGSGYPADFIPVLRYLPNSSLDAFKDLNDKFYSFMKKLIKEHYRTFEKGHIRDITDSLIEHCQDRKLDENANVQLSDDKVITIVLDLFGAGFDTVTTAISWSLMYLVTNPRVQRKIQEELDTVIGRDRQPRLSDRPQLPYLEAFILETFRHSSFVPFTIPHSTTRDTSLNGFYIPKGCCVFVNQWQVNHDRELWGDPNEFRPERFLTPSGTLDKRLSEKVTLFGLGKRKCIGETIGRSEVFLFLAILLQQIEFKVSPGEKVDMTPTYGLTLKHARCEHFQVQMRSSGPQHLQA
In short: (§4)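 About 10,000 Hepa1c1c7 cells/well cultured 24 h, then compound (0.5% DMSO final) for 48 h, at roughly 4 × the concentration doubling NQO1 activity. After PBS wash, cells given 5 µM 7-ethoxyresorufin plus 2 mM salicylamide, 37 °C, 40 min; resorufin fluorescence ex 530/em 590 nm, corrected for compound fluorescence. Ratio = (treated − blank)/(DMSO control − blank); mean ± SD, n = 3.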

CYP1A1 [17] = molecular target: T1, CYP1A1; experiment: Induction of CYP1A1 activity in mouse Hepa-1c1c7 cells assessed as induction ratio at 10 uM after 48 hrs by EROD assay relative to control; assay type: ADME, cell-based; in short: as §4
[18] = molecular target: NAD(P)H dehydrogenase [quinone] 1 (Mus musculus) (UniProt Q64669); experiment: Induction of NQO1 activity in mouse Hepa-1c1c7 cells assessed as induction ratio at 10 uM after 48 hrs by MTT assay relative to control; assay type: cell-based; in short: as §3
HCT-116 [19] = experiment: Cell cycle arrest in human HCT116 cells released from G1 block assessed as accumulation at sub G1 phase at 30 uM after 24 hrs by flow cytometry; assay type: functional
HCT-116 [20] = experiment: Cell cycle arrest in human HCT116 cells released from G2 block assessed as accumulation at sub G1 phase at 30 uM after 24 hrs by flow cytometry; assay type: functional
HCT-116 [21] = experiment: Cell cycle arrest in human HCT116 cells released from G1 block assessed as accumulation at G1 phase at 30 uM after 24 hrs by flow cytometry; assay type: functional
HCT-116 [22] = experiment: Cell cycle arrest in human HCT116 cells released from G2 block assessed as accumulation at G1 phase at 30 uM after 24 hrs by flow cytometry; assay type: functional
HCT-116 [23] = experiment: Cell cycle arrest in human HCT116 cells released from G1 block assessed as accumulation at S phase at 30 uM after 24 hrs by flow cytometry; assay type: functional
HCT-116 [24] = experiment: Cell cycle arrest in human HCT116 cells released from G2 block assessed as accumulation at S phase at 30 uM after 24 hrs by flow cytometry; assay type: functional
HCT-116 [25] = experiment: Cell cycle arrest in human HCT116 cells released from G1 block assessed as accumulation at G2/M phase at 30 uM after 24 hrs by flow cytometry; assay type: functional
HCT-116 [26] = experiment: Cell cycle arrest in human HCT116 cells released from G2 block assessed as accumulation at G2/M phase at 30 uM after 24 hrs by flow cytometry; assay type: functional

Sequence of NAD(P)H dehydrogenase [quinone] 1 (Mus musculus) (Q64669 whole entry): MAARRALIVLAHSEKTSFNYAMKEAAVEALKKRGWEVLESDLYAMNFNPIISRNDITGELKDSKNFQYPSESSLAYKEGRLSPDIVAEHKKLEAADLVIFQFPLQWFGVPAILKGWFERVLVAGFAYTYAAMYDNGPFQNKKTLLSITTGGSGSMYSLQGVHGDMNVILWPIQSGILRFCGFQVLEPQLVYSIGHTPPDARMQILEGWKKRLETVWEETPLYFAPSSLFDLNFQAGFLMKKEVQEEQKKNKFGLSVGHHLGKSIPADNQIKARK

IC50 (HCT-116 [1]) [µM]	IC50 (MCF7 [2]) [µM]	SMILES	IC50 [3] [µM]	Ratio IC50 (MCF7 [4])	selectivity ratio [5]	Activity (HCT-116 [6]) [%]	Activity (HCT-116 [7]) [%]	Activity (HCT-116 [8]) [%]	Activity (HCT-116 [9]) [%]	Activity (HCT-116 [10]) [%]	Activity (HCT-116 [11]) [%]	Activity (HCT-116 [12]) [%]	Activity (HCT-116 [13]) [%]	IC50 [14] [µM]	other results
5.1	7.7	COc1ccc(OC)c(/C=C2/C(=O)Nc3ccccc32)c1	18.1	3.5	2.4	2.64	9.83	24.24	39.33	26.68	16.68	46.51	34.26	> 25	Ratio [15]: 3.32; fold induction at 48 h, 0.05 µM (CYP1A1 [16]): 3.08
–	–	O=C1Nc2ccccc2/C1=C\c1ccc(Cl)cc1Cl	–	–	–	–	–	–	–	–	–	–	–	10.6	fold induction at 48 h, 10 µM (CYP1A1 [17]): 1.21; Ratio [18]: 4.24
4.8	6.2	COc1cccc(OC)c1/C=C1/C(=O)Nc2ccccc21	17.8	3.7	2.9	3.52	9.51	20.86	32.97	16	12.42	59.63	44.99	13.9	–
3.9	19.6	O=C1Nc2ccccc2/C1=C\c1cccc2ccccc12	25	6.4	1.3	–	–	–	–	–	–	–	–	18.6	Activity (HCT-116 [19]): 2.96%; Activity (HCT-116 [20]): 5.68%; Activity (HCT-116 [21]): 32.69%; Activity (HCT-116 [22]): 51.32%; Activity (HCT-116 [23]): 26.91%; Activity (HCT-116 [24]): 14.61%; Activity (HCT-116 [25]): 38.42%; Activity (HCT-116 [26]): 28.26%
